Sampled rows, rich in hits. Any-hit rate of the full collection: about 5.7%.
Beta cell apopt: inhibitors of cytokine-induced beta cell apoptosis, primary screen, luminescence | INS-1E cytokine-induced death, ATP luminescence, 48 h; percent of positive-control rescue, neutral wells zero | protection from apoptosis, % (concentration not given with the values) | 300,000 compounds, 0.8% hits | AID 435005, 2010;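 active = Every replicate reaches about 75%, or at least half do and their mean reaches it too, limit read from the data; inconclusive = At least half of replicates reach the limit but their mean does not; inactive = Under half of replicates reach the limit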;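 also: higher means more ATP so stronger rescue from cytokine killing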
SKKanGAS inh: S. pyogenes SKKanGAS growth inhibitors in kanamycin, primary screen, streptokinase expression inhibitor project, SKKanGAS strain, BacTiter-Glo luminescence | inhibition, % at 7.5 µM | 6 h | 300,000 compounds, 1.3% hits;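 active = mean replicate score, as percent of positive control median, at least 50; inconclusive = mean below 50 but one replicate at or above 50; inactive = mean and every replicate below 50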;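 also: strain carries kanamycin resistance gene driven by streptokinase promoter and grows in 40 µg/ml kanamycin; loss of luminescence reflects streptokinase promoter inhibition or plain growth inhibition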
Mdm2-MdmX inh: inhibitors of human Mdm2-MdmX association, primary screen, cell-based, luminescence, split luciferase, SaOS-2, uHTS. SaOS-2 split-luciferase Mdm2/MdmX complementation. inhibition, % at 8 µM. 330,000 compounds, 3% hits. AID 485346, 2010;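 active = inhibition of at least 50% at 8 µM in the primary screen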
CSC inhib: cancer stem cell viability inhibitors, primary screen, luminescence | 300,000 compounds, 1.1% hits | inhibition, % at 7.5 µM | cancer stem cell-like cells viability | AID 2717, 2010; in the data active = inhibition above about 75%; inconclusive = no clear call, values can overlap the other calls; tested in HMLE shEcad cells
Calb FLC: C. albicans growth inhibition with fluconazole, primary screen, CaCi-2 strain, Alamar Blue fluorescence. C. albicans CaCi-2 (fluconazole-resistant clinical isolate) + fluconazole, 48 h. growth inhibition, % (concentration not given with the values). 300,000 compounds, 0.57% hits. AID 1979, 2009;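 active = growth inhibition above about 58% in most replicates, limit read from the data, passing the limit was not always enough; inconclusive = exactly half the replicates above a set limit; inactive = most replicates below a set limit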;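 also: all wells also contain fluconazole at 8 µg/ml as a sub-toxic cotreatment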
T cruzi inh: inhibitors of intracellular T. cruzi growth, primary screen, luminescence, NIH3T3 host cells. T. cruzi beta-gal in NIH3T3, 90 h. inhibition, % (no concentration beside the values). 300,000 compounds, 1.4% hits;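 active = mean inhibition across valid replicates above about 55%, limit read from the data; inconclusive = mean below that limit but half or more replicates reach it; inactive = mean below it, under half of replicates reach it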;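 also: signal also drops with host cell toxicity which is not excluded here; higher percent means less beta-gal luminescence so fewer parasites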
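compound dosing = single 50 nL compound addition per well in DMSO | material = NIH/3T3 host cells with β-galactosidase reporter T. cruzi | input = 5,000 host fibroblasts per well | timing = ≥90 h infection period, 3 h prior cell attachment | read-out basis = percent inhibition of parasite-derived β-gal signal | detection = GalScreen β-gal luminescence, detergent lysis, 60 min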
Mdm2-MdmX conf: Mdm2-MdmX complex disruptors, retested hits, confirmation, luminescence, single concentration; shares compounds with Mdm2-MdmX inh; inhibition, % at 8 µM; 10,000 compounds, 55% hits; Mdm2-MdmX binding, luminescent assay; in the data active = inhibition above about 40%
FLuc counter: full-length luciferase signal inhibition, confirmation, counter-screen for Mdm2/MdmX interaction inhibitor project, cell-based, single concentration, SaOS-2; shares compounds with Mdm2-MdmX inh; SaOS-2 full-length luciferase counterscreen, luminescence; inhibition, % at 8 µM; 6,200 compounds, 77% hits;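 active = mean inhibition at 8 µM reaching about 37%, which flags the compound as non-specific, limit read from the data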;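 also: p53-null SaOS-2 cells with luciferase driven by a doxycycline-inducible promoter; compound on cells about two nights before reading with doxycycline added after day one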
Of the large screens only hits and unclear results are named; the others gave an inactive call (follow-up assays come after a bar, where shown).

NC(=O)c1nsc(C(=O)N(c2ccccc2F)C(C(=O)NCc2ccccc2)c2ccc(O)cc2)c1N (stereo not given)	Mdm2-MdmX inh 52 | Mdm2-MdmX conf 66 | FLuc counter 77
CC(=O)c1cccc(N2C(=NC(=O)C3CC3)SC3CS(=O)(=O)CC32)c1 (stereo not given)	none (no result: Calb FLC)
Cc1ccc(OCc2ccc(C(=O)Nc3nc4ccccc4n3Cc3ccccc3)o2)c([N+](=O)[O-])c1	none
COc1cccc(-c2nnc(NC(=O)c3ccccc3Br)o2)c1	none
c1ccc(CNc2nc(NCc3ccccc3)c3ccccc3n2)cc1	Beta cell apopt 114, Mdm2-MdmX inh 100, CSC inhib 135, Calb FLC 80 | Mdm2-MdmX conf 75 | FLuc counter 51
CC1CCN(C(=S)NC(=O)c2cccc([N+](=O)[O-])c2)CC1	none
COc1cccc(-c2nnc3n2N=C(c2cc(OC)ccc2OC)CS3)c1	none
COCCCNc1nc2ccccc2nc1NS(=O)(=O)c1cccc(C)c1	none
COc1ccc(C(=O)OCC(=O)N2CCN(C(=O)c3ccco3)CC2)cc1OC	none (no result: SKKanGAS inh, Calb FLC, T cruzi inh)
Cc1cc(C(=O)COC(=O)c2cccc(NS(C)(=O)=O)c2)c(C)n1CC1CCCO1 (stereo not given)	Mdm2-MdmX inh 70.4 (no result: SKKanGAS inh, Calb FLC, T cruzi inh) | Mdm2-MdmX conf 74.0 | FLuc counter 97.1
Cc1cnc(NC(=O)c2cc(S(=O)(=O)N(C)C)ccc2N2CCCC2)s1	Mdm2-MdmX inh 53.4 (no result: SKKanGAS inh, Calb FLC, T cruzi inh) | Mdm2-MdmX conf inactive | FLuc counter 50.2
Clc1ccccc1OCCCn1ccnc1	none
O=C(CN(C(=O)c1ccc(Cl)cc1)C1CCCCC1)Nc1ccc(Cl)c([N+](=O)[O-])c1	Mdm2-MdmX inh 65 | Mdm2-MdmX conf 43 | FLuc counter 72
O=C1c2ccccc2-c2onc3ccc(Oc4ccccc4)c1c23	Mdm2-MdmX inh 96 (no result: Beta cell apopt, CSC inhib) | Mdm2-MdmX conf 63 | FLuc counter 51
Cc1ccc(S(=O)(=O)NCCOc2nc(N(C)C)nc(N(C)C)n2)cc1	none
COc1cc2c(cc1OC)CN(CC(=O)Nc1cccc(C(F)(F)F)c1)CC2	none
COc1ccc(OC)c(C2C(C(=O)N(C)C)=C(C)Nc3nc4ccccc4n32)c1 (stereo not given)	none
CCSc1nnc(NC(=O)c2nc(S(=O)(=O)Cc3ccc(F)cc3)ncc2Cl)s1	Mdm2-MdmX inh 69, CSC inhib 103 | Mdm2-MdmX conf inactive
CC1=CC(C)(C)Nc2ccc(OC(=O)CCN3C(=O)c4ccccc4C3=O)cc21	Mdm2-MdmX inh 101 | Mdm2-MdmX conf inactive
CC(C)N1C(=O)/C(=C\c2nc3ccccc3c(=O)[nH]2)c2ccccc21	none (no result: SKKanGAS inh, Mdm2-MdmX inh, Calb FLC, T cruzi inh)
CCSc1ncc(Cl)c(C(=O)Nc2sc3c(c2C(=O)NCc2cccnc2)CCCC3)n1	Mdm2-MdmX inh 60 (no result: Beta cell apopt, CSC inhib) | Mdm2-MdmX conf inactive
Cc1ccc(C)c(N=Nc2ccc(O)c3ncccc23)c1	Beta cell apopt 88, SKKanGAS inh 92, Mdm2-MdmX inh 97, CSC inhib 103, Calb FLC 108 | Mdm2-MdmX conf 96 | FLuc counter 51
O=C(NCC(c1ccco1)N1CCc2ccccc21)C(=O)Nc1ccccc1F (stereo not given)	none
Cc1ccc(C)c(N2CCN(CCCNC(=O)Cn3cccc3C(=O)c3ccccc3C)CC2)c1	Mdm2-MdmX inh 90 | Mdm2-MdmX conf 66 | FLuc counter 43
CSCCC(NS(=O)(=O)c1ccc(C)cc1C)C(=O)Nc1cccnc1 (stereo not given)	none (no result: SKKanGAS inh, Calb FLC, T cruzi inh)
O=C(COc1ccccc1[N+](=O)[O-])Nc1ccc(NC(=O)c2cc3ccccc3o2)cc1	Mdm2-MdmX inh 54 | Mdm2-MdmX conf inactive | FLuc counter 71
CN(Cc1ccc(Cl)c(Cl)c1)C(=O)CN1C(=O)NC2(CCCC2)C1=O	none
CN1CCN(Cc2c(C(=O)N/N=C/c3cccc(Br)c3)nnn2-c2nonc2N)CC1	Mdm2-MdmX inh 84 | Mdm2-MdmX conf inactive

Screening data from PubChem BioAssay.
